In ChEMBL document CHEMBL5576140, “Computational Design of Pore-Forming Peptides with Potent Antimicrobial and Anticancer Activities” (J Med Chem, 2024):
The source made the active and inactive calls. The rule behind the calls is not given here.

Columns and labels:
Mus musculus = test: Induction of wound healing activity in immunosuppressed Balb/c mouse excisional dorsal wound infection model infected with Acinetobacter baumannii NCTC 13301 assessed as reduction in necrosis of epidermal tissue at wound edges at about 10 mg/kg treated for 7 days once daily; type: functional, organism-based; settings: time 7.0 day
[1] = Anti-cancer activity against human MEC-1 cells incubated for 24 hrs by WST assay; type: functional, cell-based; settings: MEC1, 24 h
MCF7 = test: pH-dependent anticancer activity against human MCF7 cells in RPMI medium at 10 uM incubated for 1 hr; type: functional, cell-based
How it was run: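 Cells cultured in RPMI, DMEM or PBS, each adjusted to pH 8, 7 or 6, plus one unadjusted (~7.6). Peptide at 10 μM for only 1 h, to limit pH drift from CO₂-bicarbonate buffering. Cell viability read. Controls were melittin, ampicillin and PBS. Two independent repetitions; effects analysed by ANOVA.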

H-KKKKLKKILKKLFQFINQLDNQLQDIKQNK-NH2
Activity (Mus musculus): Active | IC50 [1]: ≤ 10 µM | Activity (MCF7): Active
